Test results: ChEMBL document CHEMBL3616466, “Pyrazolo[3,4-h]quinolines promising photosensitizing agents in the treatment of cancer” (Eur J Med Chem, 2015)
Calls of active or inactive are those of the source. The calls are words filed in the database; no cut-off is given here.

Key:
Jurkat [1] = assay: Photocytotoxicity against human Jurkat cells assessed as growth inhibition at 2.5 J/cm'2 irradiation for 30 mins followed by drug treated for 72 hrs by MTT assay; assay type: functional; settings: light or radiation study
How it was run: (§1)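 Cells seeded at 5 × 10³ per well and pre-incubated 24 h. Drug dilutions in HBSS (pH 7.2, from DMSO stock) added for 30 min at 37 °C, then UV-A irradiation at the stated dose. Drug solution then replaced with culture medium and plates incubated 72 h. Viability by MTT; GI50 from concentration series.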

Jurkat [2] = assay: Photocytotoxicity against human Jurkat cells assessed as growth inhibition at 1.25 J/cm'2 irradiation for 30 mins followed by drug treated for 72 hrs by MTT assay; assay type: functional; settings: light or radiation study; how it was run: as §1
Jurkat [3] = assay: Photocytotoxicity against human Jurkat cells assessed as reduction of cell survival at 0.5 uM measured 72 hrs post 2.5 J/cm'2 irradiation by MTT assay in the presence of vitamin E, NaN3, DABCO, DMTU and MANN; assay type: functional, cell-based
How it was run: (§2)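 Jurkat cells irradiated at 2.5 J/cm² with compound in HBSS together with a scavenger: vitamin E 60 µM, NaN₃ 10 mM, DABCO 1 mM, GSH 1 mM, DMTU 1 mM or mannitol 10 mM. Medium replaced after irradiation; viability by MTT 72 h later.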

HL-60 [4] = assay: Photocytotoxicity against human HL60 cells assessed as growth inhibition at 2.5 J/cm'2 irradiation for 30 mins followed by drug treated for 72 hrs by MTT assay; assay type: functional; settings: HL-60, light or radiation study; how it was run: as §1
HL-60 [5] = assay: Photocytotoxicity against human HL60 cells assessed as growth inhibition at 1.25 J/cm'2 irradiation for 30 mins followed by drug treated for 72 hrs by MTT assay; assay type: functional; settings: HL-60, light or radiation study; how it was run: as §1
MCF7 [6] = assay: Photocytotoxicity against human MCF7 cells assessed as growth inhibition at 3.75 J/cm'2 irradiation for 30 mins followed by drug treated for 72 hrs by MTT assay; assay type: functional; settings: MCF7, light or radiation study; how it was run: as §1
MCF7 [7] = assay: Photocytotoxicity against human MCF7 cells assessed as growth inhibition at 2.5 J/cm'2 irradiation for 30 mins followed by drug treated for 72 hrs by MTT assay; assay type: functional; settings: MCF7, light or radiation study; how it was run: as §1
A549 [8] = assay: Photocytotoxicity against human A549 cells assessed as growth inhibition at 3.75 J/cm'2 irradiation for 30 mins followed by drug treated for 72 hrs by MTT assay; assay type: functional; settings: A549, light or radiation study; how it was run: as §1
A549 [9] = assay: Photocytotoxicity against human A549 cells assessed as growth inhibition at 2.5 J/cm'2 irradiation for 30 mins followed by drug treated for 72 hrs by MTT assay; assay type: functional; settings: A549, light or radiation study; how it was run: as §1
LoVo [10] = assay: Photocytotoxicity against human LoVo cells assessed as growth inhibition at 3.75 J/cm'2 irradiation for 30 mins followed by drug treated for 72 hrs by MTT assay; assay type: functional; settings: light or radiation study; how it was run: as §1
LoVo [11] = assay: Photocytotoxicity against human LoVo cells assessed as growth inhibition at 2.5 J/cm'2 irradiation for 30 mins followed by drug treated for 72 hrs by MTT assay; assay type: functional; settings: light or radiation study; how it was run: as §1
A549 [12] = assay: Photocytotoxicity against human A549 cells assessed as inhibition of colony formation at 2.5 J/cm'2 irradiation after 1 to 2 weeks using crystal violet staining by optical microscopy; assay type: functional, cell-based
How it was run: (§3)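 A-549 cells (10 × 10³) plated in dishes. After 24 h, irradiated at 2.5 J/cm² with compound at varying concentrations. Medium replaced, then cultured 1–2 weeks with medium changes every 2–3 days. Stained with crystal violet; colonies of ≥50 cells counted visually. Expressed as % of untreated cells; mean ± SEM of three experiments.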

Jurkat [13] = assay: Induction of apoptosis in human Jurkat cells assessed as reduction in alive cells using Annexin-V and propidium iodide staining at 1 to 2 uM measured 24 hrs post 2.5 J/cm'2 irradiation by flow cytometry analysis; assay type: functional, cell-based
How it was run: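 Jurkat cells irradiated (2.5 J/cm²) with compound at 1 or 2 µM. After 24 h, co-stained with Annexin V-FITC and PI and analysed by flow cytometry (excitation 488 nm; emission 525 and 585 nm). Mean of three independent experiments.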

Jurkat [14] = assay: Induction of apoptosis in human Jurkat cells assessed as increase in cleaved caspase 3 level at 1 uM measured 24 hrs post 2.5 J/cm'2 irradiation by Western blot analysis; assay type: functional, cell-based
How it was run: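 Jurkat cells irradiated (2.5 J/cm²) with compound at 1 µM. At 24 h, cells washed in cold PBS and lysed on ice for 20 min. 20 µg protein run on 8–16% gradient gels and transferred to nitrocellulose. Probed with rabbit anti-caspase-3 and β-actin (1:1000, 2 h), then peroxidase anti-rabbit IgG; ECL detection.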

Jurkat [15] = assay: Induction of apoptosis in human Jurkat cells assessed as reduction in mitochondrial potential at 1 to 2 uM using JC-1 staining measured 24 hrs post 2.5 J/cm'2 irradiation by FACS assay; assay type: functional, cell-based
How it was run: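 At 24 h after 2.5 J/cm² irradiation with compound at 1 or 2 µM, Jurkat cells were pelleted and resuspended in HBSS with 1 µM JC-1. After 10 min at 37 °C, fluorescence read at 530 and 590 nm by flow cytometry. Mean ± SEM, n=3.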

Jurkat [16] = assay: Induction of apoptosis in human Jurkat cells assessed as ROS production at 1 to 2 uM using HE and DCFDA staining measured 24 hrs post 2.5 J/cm'2 irradiation by FACS assay; assay type: functional, cell-based
Jurkat [17] = assay: Induction of apoptosis in human Jurkat cells assessed as lysosome death at 1 to 2 uM using acridine orange staining measured 24 hrs post 2.5 J/cm'2 irradiation by flow cytometry; assay type: functional, cell-based
Escherichia coli = assay: Induction of DNA damage in Escherichia coli pBR322 DNA measured at 7.5 J/cm'2 UV-A irradiation by neutral agarose electrophoresis
How it was run: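 pBR322 plasmid (100 ng) in 10 mM phosphate buffer pH 7.2 irradiated at 7.5 J/cm² UV-A with compound at a compound/DNA ratio of 3/1. Aliquots incubated at 37 °C with Fpg or Endo III. Run on 1% agarose in TAE at 70 V for 4 h; supercoiled, open circular and linear bands quantified.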

Jurkat [18] = assay: Induction of lipid peroxidation in human Jurkat cells at 2 uM measured 24 hrs post 2.5 J/cm'2 irradiation by TBA assay; assay type: functional, cell-based
How it was run: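 TBA test for TBARS performed on supernatant medium and on cell lysates 24 h post-irradiation. Mean ± SEM of three experiments.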

Jurkat [19] = assay: Photocytotoxicity against human Jurkat cells assessed as cell survival at 0.5 uM measured 72 hrs post 2.5 J/cm'2 irradiation by MTT assay in presence of lipophilic scavengers; assay type: functional, cell-based; how it was run: as §2
Jurkat [20] = assay: Cytotoxicity against human Jurkat cells assessed as growth inhibition after 72 hrs by MTT assay; assay type: functional
HL-60 [21] = assay: Cytotoxicity against human HL60 cells assessed as growth inhibition after 72 hrs by MTT assay; assay type: functional; settings: HL-60, 72 h
A549 [22] = assay: Cytotoxicity against human A549 cells assessed as growth inhibition after 72 hrs by MTT assay; assay type: functional; settings: A549, 72 h
How it was run: (§4)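 Cells (5 × 10³ per well) pre-incubated 24 h at 37 °C, 5% CO₂, then exposed in the dark to serial concentrations diluted from DMSO stock into complete medium for 72 h at 37 °C. Viability read by MTT; GI50 derived. LoVo in Ham's F-12, MCF-7 and A-549 in DMEM, all with 10% FBS and penicillin/streptomycin.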

MCF7 [23] = assay: Cytotoxicity against human MCF7 cells assessed as growth inhibition after 72 hrs by MTT assay; assay type: functional; settings: MCF7, 72 h; how it was run: as §4
LoVo [24] = assay: Cytotoxicity against human LoVo cells assessed as growth inhibition after 72 hrs by MTT assay; assay type: functional; how it was run: as §4
[25] = Induction of singlet oxygen generation measured after UV-A irradiation by RNO bleaching assay; assay type: physicochemical
How it was run: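 Compound (2.2 × 10⁻⁵ M), RNO (4 × 10⁻⁵ M) and imidazole (4 × 10⁻⁵ M) in phosphate buffer pH 7.3 irradiated with increasing UV-A doses. Absorbance read at 440 nm; reported as % RNO bleaching.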

[26] = Induction of superoxide anion generation measured after UV-A irradiation by NBT reduction assay; assay type: physicochemical
How it was run: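 Compound (10⁻⁵ M) with nitroblue tetrazolium (1.6 × 10⁻⁴ M) in carbonate buffer pH 10 irradiated with increasing UV-A doses. Absorbance at 560 nm followed as the superoxide read-out.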

A549 [27] = assay: Photocytotoxicity against human A549 cells assessed as inhibition of colony formation at 0.0625 to 0.5 uM measured 24 hrs post 2.5 J/cm'2 irradiation after 1 to 2 weeks by optical microscopy; assay type: functional, cell-based; how it was run: as §3
MCF7 [28] = assay: Ratio of angelicin GI50 to compound GI50 for human MCF7 cells assessed as growth inhibition at 3.75 J/cm'2 irradiation for 30 mins followed by drug treated for 72 hrs by MTT assay; assay type: functional
How it was run: (§5)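 Cells were pre-incubated 30 min at 37 °C with drug in HBSS, irradiated, then drug replaced with medium. Ratio is angelicin GI50 divided by compound GI50.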

LoVo [29] = assay: Ratio of angelicin GI50 to compound GI50 for human LoVo cells assessed as growth inhibition at 3.75 J/cm'2 irradiation for 30 mins followed by drug treated for 72 hrs by MTT assay; assay type: functional; how it was run: as §5
Jurkat [30] = assay: Photocytotoxicity against human Jurkat cells assessed as reduction of cell survival at 0.2 uM measured 72 hrs post 2.5 J/cm'2 irradiation by MTT assay in the presence of vitamin E, NaN3, DABCO, DMTU and MANN; assay type: functional, cell-based; how it was run: as §2

Row | SMILES | GI50 (Jurkat [1]) [nM] | GI50 (Jurkat [2]) [nM] | GI50 (HL-60 [4]) [nM] | GI50 (HL-60 [5]) [nM] | GI50 (MCF7 [6]) [nM] | GI50 (MCF7 [7]) [nM] | GI50 (A549 [8]) [nM] | GI50 (A549 [9]) [nM] | GI50 (LoVo [10]) [nM] | GI50 (LoVo [11]) [nM] | Activity (A549 [12]) | Activity (Jurkat [13]) | Activity (Jurkat [14]) | Activity (Jurkat [15]) | Activity (Jurkat [16]) | Activity (Jurkat [17]) | Activity (Escherichia coli) | Activity (Jurkat [18]) | GI50 (Jurkat [20]) [nM] | GI50 (HL-60 [21]) [nM] | also measured
1 | COc1ccc(-n2ncc3c2CCc2cc(S(=O)(=O)c4ccccc4)c(OC)nc2-3)cc1 | 640 | 1150 | 720 | 5290 | 1180 | 2530 | 1520 | 4020 | 530 | 3560 | Dose-dependent effect | Active | inactive | Active | inactive | inactive | inactive | Active | 12500 | > 20000 | Activity (Jurkat [3]): inactive; Activity (Jurkat [19]): inactive; GI50 (A549 [22]): > 20000 nM; GI50 (MCF7 [23]): > 20000 nM; GI50 (LoVo [24]): > 20000 nM
2 | COc1nc2c(cc1S(=O)(=O)c1ccccc1)CCc1c-2cnn1-c1ccc(Cl)cc1 | 430 | 720 | 480 | 4030 | 1690 | 7090 | 1490 | 5280 | 730 | 5530 | Dose-dependent effect | Active | inactive | Active | inactive | inactive | inactive | Active | 11400 | > 20000 | Activity (Jurkat [19]): inactive; GI50 (A549 [22]): > 20000 nM; GI50 (MCF7 [23]): > 20000 nM; GI50 (LoVo [24]): > 20000 nM
3 | COc1ccc(-n2ncc3c2ccc2cc(S(=O)(=O)c4ccccc4)c(=O)n(C)c23)cc1 | 250 | 580 | 440 | 610 | 140 | 290 | 80 | 270 | 90 | 190 | Dose-dependent effect | Active | Active | Active | Active | Active | inactive | Active | > 20000 | > 20000 | Activity [25]: Active; Activity [26]: Active; Activity (A549 [27]): Dose-dependent effect; Ratio IC50 (MCF7 [28]): 10; Ratio IC50 (LoVo [29]): 12; GI50 (A549 [22]): > 20000 nM; GI50 (MCF7 [23]): 9600 nM; GI50 (LoVo [24]): > 20000 nM
4 | Cn1c(=O)c(S(=O)(=O)c2ccccc2)cc2ccc3c(cnn3-c3ccc(Cl)cc3)c21 | 100 | 200 | 310 | 390 | 170 | 330 | 80 | 260 | 40 | 160 | Dose-dependent effect | Active | Active | Active | Active | Active | inactive | Active | – | – | Activity (Jurkat [30]): inactive; Activity [25]: Active; Activity [26]: Active; Ratio IC50 (MCF7 [28]): 8; Ratio IC50 (LoVo [29]): 27
